Rows were chosen to be rich in hits. Some 2.2% of all compounds tested hit in one or more screens of this group.
FLuc act counter – FLuc activators, initial screening, artefact control for FLuc-dependent activation tests, biochemical, ATPlite luminescence; Luciferin 4-monooxygenase (Photinus pyralis), P08659; ATPlite luciferase biochemical, 10 min; 0 = ATP-free wells, 1 = DMSO control; activation factor at 10 µM; 200,000 tested, under 10 active; AID 1027, 2008;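 active = luciferase activation factor, scaled between plate controls, of at least 2 with compound at 10 µM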
Target sequence (P08659 whole entry, looked up): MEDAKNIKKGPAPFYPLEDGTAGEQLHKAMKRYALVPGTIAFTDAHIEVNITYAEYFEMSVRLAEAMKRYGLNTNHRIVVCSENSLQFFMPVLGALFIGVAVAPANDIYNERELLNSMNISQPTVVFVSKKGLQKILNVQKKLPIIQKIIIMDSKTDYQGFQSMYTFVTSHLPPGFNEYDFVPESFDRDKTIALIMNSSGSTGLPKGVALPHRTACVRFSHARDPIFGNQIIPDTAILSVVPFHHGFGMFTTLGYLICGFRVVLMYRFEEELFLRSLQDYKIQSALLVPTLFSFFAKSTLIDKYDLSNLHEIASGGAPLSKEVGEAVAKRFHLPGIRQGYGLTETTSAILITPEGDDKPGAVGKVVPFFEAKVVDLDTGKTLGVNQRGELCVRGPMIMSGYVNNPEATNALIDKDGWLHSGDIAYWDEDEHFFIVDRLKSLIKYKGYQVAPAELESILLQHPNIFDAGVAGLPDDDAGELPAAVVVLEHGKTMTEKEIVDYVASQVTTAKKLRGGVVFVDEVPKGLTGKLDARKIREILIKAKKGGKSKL
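Assay system: Luciferase/luciferin detection reagent, cell-free biochemical luciferase assay / Also added: ATP substrate / Schedule: 10 min at ambient temperature / Measured by: luminescence measurement of luciferase light output / Benchmarks: low control with PBS replacing ATP, high control enzyme plus ATP without compound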
STAT3 inh-1 – IL-6 driven STAT3 reporter inhibitors, primary screen, U3A cells, luciferase, luminescence, MLSCN library. IL-6 STAT3-luciferase reporter; host cell line lacks STAT1. inhibition, % at 5.5 µM. 190,000 compounds, 0.89% hits;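 active = inhibition above the mean inhibition across all screened compounds plus 3 SD, cut at about 44% in these data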;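 also: 0% = DMSO only wells and 100% = 100 µM nifuroxazide control wells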
PPC-1+TRAIL kill – compounds killing PPC-1 cancer cells with TRAIL present, primary screen, TRAIL potentiator project, ATPLite luminescence, uHTS; cell killing (% activity), % at 4 µM or 5 µM; PPC-1 cells + TRAIL, ATPLite viability luminescence; 220,000 compounds, 0.41% hits;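 active = cell killing above 50% in the first pass at 4 µM, then a duplicate retest at 5 µM averaging 50% or more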;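 also: plate controls were cells with TRAIL plus DMSO for no effect and medium-only wells lacking cells for full effect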
HSP90 refold inh – HSP90 inhibitors, primary screen, cell lysate, luminescence; Heat shock protein HSP 90 (rabbit reticulocyte lysate; luciferase refolding); 290,000 compounds, 0.91% hits; Rabbit reticulocyte lysate, luciferase refolding luminescence, 3 h; inhibition, % at 5.6 µM;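 active = inhibition above the screen-wide mean plus 3 SD, computed separately per campaign, cut at about 16% in these data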;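 also: 0% = DMSO wells and 100% = 60 µM geldanamycin wells; inhibitors lower the luminescence because luciferase stays unfolded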
FLuc inh counter – firefly luciferase enzyme inhibitors, primary screen, artefact control for luciferase-based inhibitor screens, biochemical, luminescence, ATPLite; AID 1006, 2008; 200,000 compounds, 1.5% hits; Luciferin 4-monooxygenase (Photinus pyralis), P08659; 10 min; inhibition, % at 10 µM;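 active = inhibition above about 50% when tested at 10 µM, limit read from the data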
C8 TRAIL sens – viability loss with TRAIL in NB7+C8 cells, primary screen, TRAIL sensitizer project, cell-based, ATPlite luminescence; inhibition (viability loss, TRAIL sensitization), % at 10 µM; 360,000 compounds, 1% hits; AID 624354, 2012;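 active = compounds causing at least 50% loss of cell viability in the single-dose screen, relative to plate controls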
STAT3 inh-2 – STAT3 reporter inhibitors, retest of hits, confirmation, U3A cells, luciferase, luminescence. 1,200 compounds, 45% hits. inhibition, % at 5.7 µM. shares compounds with STAT3 inh-1. IL-6 STAT3 luciferase reporter; cell line lacks STAT1;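 active = inhibition above the hit cutoff computed for the primary STAT3 screen, cut at about 44% in these data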;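 also: 0% = IL-6 plus DMSO and 100% = IL-6 plus nifuroxazide control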
NFkB inh 2 – NF-kB reporter inhibitors in human cells, confirmation, counter-screen for STAT3 inhibitor project, cell-based, HEK293T, luciferase, TNF-alpha stimulus; AID 1308, 2008; shares compounds with STAT3 inh-1; inhibition, % at 5.7 µM; TNF-alpha induced; 1,200 compounds, 36% hits;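 active = inhibition above the mean of solvent-only control wells plus 3 SD, cutoff set per campaign, cut at about 13% in these data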;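 also: 0% = TNF-alpha with DMSO and 100% = TNF-alpha with MG high control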
STAT1 inh 2 – STAT1 reporter inhibitors, IFN-gamma induced, confirmation, counter-screen for STAT3 inhibitor project, cell-based, NIH 3T3, luciferase luminescence; shares compounds with STAT3 inh-1; NIH 3T3 STAT1-luciferase reporter; inhibition, % at 5.7 µM; 1,200 compounds, 27% hits;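 active = inhibition above the mean plus 3 SD of solvent-only control wells, limit set per screening run, cut at about 16% in these data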;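 also: 0% = DMSO with IFN-gamma and 100% = nifuroxazide control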
* marks the source's active call; other numbers are inactive results.

What do the screens show for `Cc1cccc(C)c1NC(=O)C(c1ccncc1)n1c(=O)c(-c2cc3ccccc3[nH]2)nc2ccccc21` (stereo unspecified)?
C8 TRAIL sens: -1.1

How did O=c1c(Cl)c(Cl)cnn1Cc1ccccc1Cl do in these assays?
FLuc act counter: 1; STAT3 inh-1: 47.5*; PPC-1+TRAIL kill: 20.0; HSP90 refold inh: -0.6; FLuc inh counter: -3.6; STAT3 inh-2: 55.5*; NFkB inh 2: 26.7*; STAT1 inh 2: 20.0*

What do the screens show for `CCOC(=O)N1CCC(NC(=O)C2CCN(c3nc(-c4ccc(OC)cc4)no3)CC2)CC1`?
FLuc act counter: 1; STAT3 inh-1: 49.9*; PPC-1+TRAIL kill: 18.1; HSP90 refold inh: -1.0; FLuc inh counter: -1.0; C8 TRAIL sens: 1.6; STAT3 inh-2: 38.0; NFkB inh 2: 11.7; STAT1 inh 2: 11.9

How did c1ccc(-c2c[n+]3c(n2-c2ccccc2)CCC3)cc1 do in these assays?
PPC-1+TRAIL kill: 0.3; HSP90 refold inh: 1.4; C8 TRAIL sens: 9.0

What do the screens show for `CCOC(=O)C1=C(CN2CCN(C(=O)c3ccco3)CC2)NC(=O)NC1c1ccc(C)cc1` (stereo unspecified)?
HSP90 refold inh: 1.4; C8 TRAIL sens: -11.3

How did CCN(CC(=O)Nc1ccccc1C(F)(F)F)C(=O)C1CC(=O)N(Cc2ccccc2)C1 (stereo unspecified) do in these assays?
C8 TRAIL sens: 7.8

What do the screens show for `Cc1cc(N2CCCCC2)n2ncc(-c3ccc(Cl)cc3)c2n1`?
FLuc act counter: 0.8; STAT3 inh-1: -21.8; PPC-1+TRAIL kill: 8.9; HSP90 refold inh: 7.1; FLuc inh counter: 16.9; C8 TRAIL sens: 18.1

How did COc1ccc(NC(=O)C2CCCN(CCCc3ccccc3)C2)cc1OCC(C)C (stereo unspecified) do in these assays?
HSP90 refold inh: -1.7; C8 TRAIL sens: 9.6

Results for Clc1ccccc1-c1nnc(-c2ccc3c(c2)OCO3)o1 ?
FLuc act counter: 0.2; STAT3 inh-1: 44.4*; PPC-1+TRAIL kill: 47.4; HSP90 refold inh: 0.9; FLuc inh counter: 79.9*; C8 TRAIL sens: 55.9*; STAT3 inh-2: 11.3; NFkB inh 2: -25.8; STAT1 inh 2: -105.7

How did CCN(CC)S(=O)(=O)c1ccc(NC(=O)c2ccc(N(C)S(C)(=O)=O)cc2)cc1 do in these assays?
FLuc act counter: 1.1; STAT3 inh-1: 80.5*; PPC-1+TRAIL kill: 43.5; HSP90 refold inh: 3.2; FLuc inh counter: -5.0; C8 TRAIL sens: 20.2; STAT3 inh-2: 71.7*; NFkB inh 2: 29.5*; STAT1 inh 2: 7.0

How did COc1ccc(-n2c(-c3ccc(Cl)cc3)c[n+]3c2CCc2ccccc2-3)cc1 do in these assays?
FLuc act counter: 1; STAT3 inh-1: 63.0*; PPC-1+TRAIL kill: -3.2; HSP90 refold inh: -2.1; FLuc inh counter: -4.0; C8 TRAIL sens: 38.7; STAT3 inh-2: 50.0*; NFkB inh 2: -0.4; STAT1 inh 2: 20.1*
